{
  "source": "ChEMBL document CHEMBL1154048",
  "about": "“Design, synthesis and pharmacological evaluation of new 1-[3-(4-arylpiperazin-1-yl)-2-hydroxy-propyl]-3,3-diphenylpyrrolidin-2-one derivatives with antiarrhythmic, antihypertensive, and alpha-adrenolytic activity” (Eur J Med Chem, 2009)",
  "key": {"Rattus norvegicus [1]": {"test_system": "Rattus norvegicus", "assay": "Hypotensive activity in normotensive Wistar rat assessed as diastolic blood pressure at 5 mg/kg, iv after 30 mins (Rvb=119 +/- 1.2 mmHg)", "format": "functional, Artery"}, "Rattus norvegicus [2]": {"test_system": "Rattus norvegicus", "assay": "Hypotensive activity in normotensive Wistar rat assessed as diastolic blood pressure at 5 mg/kg, iv after 30 mins (Rvb=126 +/- 4.6 mmHg)", "format": "functional, Artery"}, "Rattus norvegicus [3]": {"test_system": "Rattus norvegicus", "assay": "Hypotensive activity in normotensive Wistar rat assessed as diastolic blood pressure at 5 mg/kg, iv after 20 mins (Rvb=126 +/- 4.6 mmHg)", "format": "functional, Artery"}, "Rattus norvegicus [4]": {"test_system": "Rattus norvegicus", "assay": "Hypotensive activity in normotensive Wistar rat assessed as systolic blood pressure at 5 mg/kg, iv after 30 mins (Rvb=141.3 +/- 6.4 mmHg)", "format": "functional, Artery"}, "Rattus norvegicus [5]": {"test_system": "Rattus norvegicus", "assay": "Hypotensive activity in normotensive Wistar rat assessed as systolic blood pressure at 5 mg/kg, iv after 10 mins (Rvb=141.3 +/- 6.4 mmHg)", "format": "functional, Artery"}, "Rattus norvegicus [6]": {"test_system": "Rattus norvegicus", "assay": "Hypotensive activity in normotensive Wistar rat assessed as systolic blood pressure at 5 mg/kg, iv after 60 mins (Rvb=139 +/- 0.6 mmHg)", "format": "functional, Artery"}, "Rattus norvegicus [7]": {"test_system": "Rattus norvegicus", "assay": "Hypotensive activity in normotensive Wistar rat assessed as diastolic blood pressure at 5 mg/kg, iv after 5 mins (Rvb=120 +/- 1.7 mmHg)", "format": "functional, Artery"}, "Rattus norvegicus [8]": {"test_system": "Rattus norvegicus", "assay": "Hypotensive activity in normotensive Wistar rat assessed as systolic blood pressure at 5 mg/kg, iv after 5 mins (Rvb=139 +/- 0.6 mmHg)", "format": "functional, Artery"}, "Rattus norvegicus [9]": {"test_system": "Rattus norvegicus", "assay": "Hypotensive activity in normotensive Wistar rat assessed as diastolic blood pressure at 5 mg/kg, iv after 10 mins (Rvb=120 +/- 1.7 mmHg)", "format": "functional, Artery"}, "Rattus norvegicus [10]": {"test_system": "Rattus norvegicus", "assay": "Hypotensive activity in normotensive Wistar rat assessed as diastolic blood pressure at 5 mg/kg, iv after 60 mins (Rvb=120 +/- 1.7 mmHg)", "format": "functional, Artery"}, "Rattus norvegicus [11]": {"test_system": "Rattus norvegicus", "assay": "Hypotensive activity in normotensive Wistar rat assessed as systolic blood pressure at 2.5 mg/kg, iv after 5 mins (Rvb=125.6 +/- 7.6 mmHg)", "format": "functional, Artery"}, "Rattus norvegicus [12]": {"test_system": "Rattus norvegicus", "assay": "Hypotensive activity in normotensive Wistar rat assessed as systolic blood pressure at 2.5 mg/kg, iv after 30 mins (Rvb=125.6 +/- 7.6 mmHg)", "format": "functional, Artery"}, "Rattus norvegicus [13]": {"test_system": "Rattus norvegicus", "assay": "Hypotensive activity in normotensive Wistar rat assessed as diastolic blood pressure at 2.5 mg/kg, iv after 60 mins (Rvb=107.2 +/- 7.3 mmHg)", "format": "functional, Artery"}, "Rattus norvegicus [14]": {"test_system": "Rattus norvegicus", "assay": "Hypotensive activity in normotensive Wistar rat assessed as diastolic blood pressure at 2.5 mg/kg, iv after 30 mins (Rvb=107.2 +/- 7.3 mmHg)", "format": "functional, Artery"}, "Rattus norvegicus [15]": {"test_system": "Rattus norvegicus", "assay": "Hypotensive activity in normotensive Wistar rat assessed as systolic blood pressure at 2.5 mg/kg, iv after 60 mins (Rvb=125.6 +/- 7.6 mmHg)", "format": "functional, Artery"}, "Rattus norvegicus [16]": {"test_system": "Rattus norvegicus", "assay": "Hypotensive activity in normotensive Wistar rat assessed as systolic blood pressure at 2.5 mg/kg, iv after 20 mins (Rvb=125.6 +/- 7.6 mmHg)", "format": "functional, Artery"}, "Rattus norvegicus [17]": {"test_system": "Rattus norvegicus", "assay": "Hypotensive activity in normotensive Wistar rat assessed as diastolic blood pressure at 5 mg/kg, iv after 20 mins (Rvb=127 +/- 8.1 mmHg)", "format": "functional, Artery"}, "Rattus norvegicus [18]": {"species_on_record": "Rattus norvegicus", "assay": "Selectivity for rat cerebral cortex alpha1 adrenergic receptor over rat cerebral cortex alpha2 adrenergic receptor", "format": "tissue-based", "procedure,_shortened": "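Rat cerebral cortex membranes were prepared in 50 mM Tris–HCl pH 7.6, homogenized and spun twice at 20 000 g. Competition was against [3H]prazosin 0.2 nM (α1) or [3H]clonidine 2 nM (α2), with 7–8 concentrations from 10^-11 to 10^-4 M. Nonspecific binding was defined with phentolamine for the prazosin assay. After filtration, binding was read by scintillation counting in duplicate. Ki was calculated by Cheng–Prusoff, and selectivity was compared from the α1 and α2 Ki values.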"}, "Rattus norvegicus [19]": {"test_system": "Rattus norvegicus", "assay": "Hypotensive activity in normotensive Wistar rat assessed as diastolic blood pressure at 5 mg/kg, iv after 10 mins (Rvb=127 +/- 8.1 mmHg)", "format": "functional, Artery"}, "Rattus norvegicus [20]": {"test_system": "Rattus norvegicus", "assay": "Hypotensive activity in normotensive Wistar rat assessed as systolic blood pressure at 5 mg/kg, iv after 60 mins (Rvb=142.5 +/- 3.6 mmHg)", "format": "functional, Artery"}, "Rattus norvegicus [21]": {"test_system": "Rattus norvegicus", "assay": "Hypotensive activity in normotensive Wistar rat assessed as diastolic blood pressure at 5 mg/kg, iv after 60 mins (Rvb=127 +/- 8.1 mmHg)", "format": "functional, Artery"}, "[22]": {"test_system": "Alpha-1B adrenergic receptor (Cavia porcellus)", "assay": "Antagonist activity at Alpha-1B adrenoceptor in guinea pig spleen assessed as inhibition of noradrenaline-induced contraction after 30 mins"}, "[23]": {"target": "T1, Alpha-1D adrenergic receptor (Rattus norvegicus) (UniProt P23944)", "T1 sequence (whole entry)": "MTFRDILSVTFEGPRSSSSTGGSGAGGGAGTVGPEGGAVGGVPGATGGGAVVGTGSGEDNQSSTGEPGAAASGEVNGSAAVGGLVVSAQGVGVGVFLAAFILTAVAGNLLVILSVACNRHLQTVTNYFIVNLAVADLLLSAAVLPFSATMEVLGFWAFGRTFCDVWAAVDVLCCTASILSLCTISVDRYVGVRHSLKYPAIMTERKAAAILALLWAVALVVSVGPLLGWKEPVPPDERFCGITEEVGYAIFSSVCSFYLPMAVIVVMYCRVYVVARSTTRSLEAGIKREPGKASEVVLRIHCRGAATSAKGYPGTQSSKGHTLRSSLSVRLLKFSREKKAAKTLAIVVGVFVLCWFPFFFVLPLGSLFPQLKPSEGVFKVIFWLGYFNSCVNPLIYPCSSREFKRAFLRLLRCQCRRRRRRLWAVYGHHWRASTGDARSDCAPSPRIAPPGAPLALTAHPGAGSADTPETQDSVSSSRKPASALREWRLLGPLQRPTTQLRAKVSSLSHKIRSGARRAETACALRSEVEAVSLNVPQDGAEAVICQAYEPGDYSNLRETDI", "assay": "(§1) Antagonist activity at Alpha-1D adrenoceptor in Wistar rat thoracic aorta assessed as inhibition of noradrenaline-induced contraction after 30 mins", "format": "functional, tissue-based", "procedure,_shortened": "(§2)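 Male Wistar rats (200–350 g) were anaesthetized with thiopental 75 mg/kg ip. Endothelium-denuded thoracic aorta rings (~4 mm) were held in Krebs–Henseleit at 37 °C, pH 7.4, gassed O2/CO2 19:1, at 2 g tension and equilibrated 3 h. Two cumulative noradrenaline curves were run 60 min apart, with 30 min antagonist incubation and continuous propranolol. EC50 came from non-linear regression, and Schild plots gave pA2. n = 5–8.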"}, "[24]": {"target": "T2, Alpha-1D adrenergic receptor (Rattus norvegicus, UniProt P23944)", "T2 sequence (P23944 whole entry)": "T1 sequence (whole entry)", "assay": "as §1", "format": "functional, tissue-based", "conditions": "read-out: pA2 (converted)", "procedure,_shortened": "as §2"}, "Rattus norvegicus [25]": {"test_system": "Rattus norvegicus", "assay": "Hypotensive activity in normotensive Wistar rat assessed as systolic blood pressure at 5 mg/kg, iv after 20 mins (Rvb=140.5 +/- 1.1 mmHg)", "format": "functional, Artery"}, "Rattus norvegicus [26]": {"test_system": "Rattus norvegicus", "assay": "Hypotensive activity in normotensive Wistar rat assessed as systolic blood pressure at 5 mg/kg, iv after 5 mins (Rvb=140.5 +/- 1.1 mmHg)", "format": "functional, Artery"}, "Rattus norvegicus [27]": {"test_system": "Rattus norvegicus", "assay": "Hypotensive activity in normotensive Wistar rat assessed as systolic blood pressure at 5 mg/kg, iv after 10 mins (Rvb=140.5 +/- 1.1 mmHg)", "format": "functional, Artery"}},
  "data": [
    {"smiles": "Cl.Cl.O=C1N(CC(O)CN2CCN(c3ccccc3C(F)(F)F)CC2)CCC1(c1ccccc1)c1ccccc1", "note": "(configuration not stated)", "values": [
      {"measurement": "Activity", "setting": "Rattus norvegicus [1]", "value": 103, "unit": "mmHg"}
    ]},
    {"smiles": "Cc1ccccc1N1CCN(CC(O)CN2CCC(c3ccccc3)(c3ccccc3)C2=O)CC1.Cl.Cl", "note": "(configuration not stated)", "values": [
      {"measurement": "Activity", "setting": "Rattus norvegicus [2]", "value": 117.7, "unit": "mmHg"},
      {"measurement": "Activity", "setting": "Rattus norvegicus [3]", "value": 119.7, "unit": "mmHg"},
      {"measurement": "Activity", "setting": "Rattus norvegicus [4]", "value": 133, "unit": "mmHg"},
      {"measurement": "Activity", "setting": "Rattus norvegicus [5]", "value": 133.7, "unit": "mmHg"}
    ]},
    {"smiles": "COc1ccccc1N1CCN(CC(O)CN2CCC(c3ccccc3)(c3ccccc3)C2=O)CC1.Cl.Cl", "note": "(configuration not stated)", "values": [
      {"measurement": "Activity", "setting": "Rattus norvegicus [6]", "value": 112, "unit": "mmHg"},
      {"measurement": "Activity", "setting": "Rattus norvegicus [7]", "value": 109, "unit": "mmHg"},
      {"measurement": "Activity", "setting": "Rattus norvegicus [8]", "value": 125, "unit": "mmHg"},
      {"measurement": "Activity", "setting": "Rattus norvegicus [9]", "value": 107.5, "unit": "mmHg"},
      {"measurement": "Activity", "setting": "Rattus norvegicus [10]", "value": 98, "unit": "mmHg"}
    ]},
    {"smiles": "COc1ccc(N2CCN(CC(O)CN3CCC(c4ccccc4)(c4ccccc4)C3=O)CC2)cc1.Cl.Cl", "note": "(configuration not stated)", "values": [
      {"measurement": "Activity", "setting": "Rattus norvegicus [11]", "value": 126.6, "unit": "mmHg"},
      {"measurement": "Activity", "setting": "Rattus norvegicus [12]", "value": 105.6, "unit": "mmHg"},
      {"measurement": "Activity", "setting": "Rattus norvegicus [13]", "value": 88.2, "unit": "mmHg"},
      {"measurement": "Activity", "setting": "Rattus norvegicus [14]", "value": 88.2, "unit": "mmHg"},
      {"measurement": "Activity", "setting": "Rattus norvegicus [15]", "value": 105.8, "unit": "mmHg"},
      {"measurement": "Activity", "setting": "Rattus norvegicus [16]", "value": 107.6, "unit": "mmHg"}
    ]},
    {"smiles": "CCOc1ccccc1N1CCN(CC(O)CN2CCC(c3ccccc3)(c3ccccc3)C2=O)CC1.Cl.Cl", "note": "(configuration not stated)", "values": [
      {"measurement": "Activity", "setting": "Rattus norvegicus [17]", "value": 98, "unit": "mmHg"},
      {"measurement": "Selectivity ratio", "setting": "Rattus norvegicus [18]", "value": 10},
      {"measurement": "Activity", "setting": "Rattus norvegicus [19]", "value": 105, "unit": "mmHg"},
      {"measurement": "Activity", "setting": "Rattus norvegicus [20]", "value": 114, "unit": "mmHg"},
      {"measurement": "Activity", "setting": "Rattus norvegicus [21]", "value": 95.5, "unit": "mmHg"},
      {"measurement": "Activity", "setting": "[22]", "value": "Dose-dependent effect"},
      {"measurement": "Activity", "setting": "[23]", "value": "Dose-dependent effect"},
      {"measurement": "Kb", "setting": "[24]", "value": 55, "unit": "nM"}
    ]},
    {"smiles": "Cl.Cl.O=C1N(CC(O)CN2CCN(c3ccccc3)CC2)CCC1(c1ccccc1)c1ccccc1", "note": "(configuration not stated)", "values": [
      {"measurement": "Activity", "setting": "Rattus norvegicus [25]", "value": 135.5, "unit": "mmHg"},
      {"measurement": "Activity", "setting": "Rattus norvegicus [26]", "value": 135.5, "unit": "mmHg"},
      {"measurement": "Activity", "setting": "Rattus norvegicus [27]", "value": 134.5, "unit": "mmHg"}
    ]}
  ]
}
